≈ marks a conversion by molar mass, not a printed value.
Assays:
[1] = target: T1, N-acetyltransferase Eis (Mycobacterium tuberculosis (strain ATCC 25618 / H37Rv), UniProt P9WFK7); assay: Inhibition of Mycobacterium tuberculosis Eis assessed as Eis-mediated kanamycin acetylation preincubated for 10 mins followed by substrate addition and measured for 2 to 5 mins using acetyl-CoA as substrate in presence of kanamycin by UV-Vis spectroscopy analysis
T1 sequence (P9WFK7 whole entry): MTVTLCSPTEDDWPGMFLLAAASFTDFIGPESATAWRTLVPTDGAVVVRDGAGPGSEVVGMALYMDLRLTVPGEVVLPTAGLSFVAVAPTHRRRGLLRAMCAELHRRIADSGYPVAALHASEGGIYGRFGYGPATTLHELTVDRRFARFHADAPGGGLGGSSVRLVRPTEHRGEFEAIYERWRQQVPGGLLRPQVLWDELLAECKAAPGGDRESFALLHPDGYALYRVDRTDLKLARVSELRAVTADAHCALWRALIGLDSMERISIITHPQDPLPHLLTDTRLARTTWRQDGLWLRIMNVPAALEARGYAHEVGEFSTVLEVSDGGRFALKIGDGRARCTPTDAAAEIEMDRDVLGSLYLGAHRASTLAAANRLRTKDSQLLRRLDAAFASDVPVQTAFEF
How it was run: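 Recombinant Eis (1 µM) mixed with KAN (400 µM) in 50 mM Tris-HCl pH 8.0 and preincubated 10 min with 5-fold serially diluted inhibitor (10% DMSO in buffer). Reaction started with AcCoA and DTNB (2 mM each, as added). Absorbance read every 30 s for 20 min. Initial rates (first 2-5 min) fitted to Hill plot for IC50. At least triplicate.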

[2] = tested on: Mycolicibacterium smegmatis; assay: Antibacterial activity against Mycobacterium smegmatis mc2 155 assessed as inhibition of bacterial growth incubated upto 3 weeks hrs by resazurin dye based double-dilution method; type: functional; settings: mc2 155, 504 h
How it was run: (§1)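 Double-dilution broth MIC. Media: M. smegmatis, Mueller-Hinton; M. abscessus, 7H9 + 0.05% Tween80 + 0.4% glycerol; mc²6230, 7H9 + 0.05% tyloxapol, 0.5% glycerol, 10% OADC, 0.2% casamino acids, 24 µg/mL pantothenate; other mycobacteria, 7H9 + 0.05% Tween80, 0.4% glycerol, 10% ADC. Inoculum from agar set to 0.5 McFarland, then diluted 1:100.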

[3] = tested on: Mycobacteroides abscessus; assay: Antibacterial activity against Mycobacterium abscessus ATCC 19977 assessed as inhibition of bacterial growth incubated upto 3 weeks hrs by resazurin dye based double-dilution method; type: functional; settings: ATCC 19977, 504 h; how it was run: as §1
[4] = tested on: Mycobacterium intracellulare; assay: Antibacterial activity against Mycobacterium intracellulare ATCC 13950 assessed as inhibition of bacterial growth incubated upto 3 weeks hrs by resazurin dye based double-dilution method; type: functional; settings: ATCC 13950, 504 h; how it was run: as §1
[5] = tested on: Mycobacterium avium; assay: Antibacterial activity against Mycobacterium avium ATCC 25921 assessed as inhibition of bacterial growth incubated upto 3 weeks hrs by resazurin dye based double-dilution method; type: functional; settings: ATCC 25921, 504 h; how it was run: as §1
[6] = tested on: Mycobacterium tuberculosis; assay: Antibacterial activity against Mycobacterium tuberculosis H37Ra ATCC NRS22 assessed as inhibition of bacterial growth incubated upto 3 weeks hrs by resazurin dye based double-dilution method; type: functional; settings: H37Ra ATCC NRS22, 504 h; how it was run: as §1
[7] = tested on: Mycobacterium tuberculosis; assay: Potentiation of kanamycin-induced antibacterial activity against Mycobacterium tuberculosis H37Rv assessed as kanamycin MIC incubated for 1 day followed by kanamycin addition for 6 days and by Alamar blue assay; type: functional; settings: 168 h, time 7 day
How it was run: (§2)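 Mtb in 7H9 + 10% ADC, 0.05% Tween 80, 0.4% glycerol at 37 °C. Inoculum adjusted to OD600 0.2, diluted 1:25. Cells preincubated 24 h at 37 °C with compound (100 µL of 200 µM solution). KAN then added: H37Rv at 2.5 and 1.25 µg/mL; K204 at 10, 5, 2.5, 1.25 µg/mL. Incubated 6 days, AlamarBlue added, colour read at 24 and 48 h. MIC = lowest KAN with no colour change. At least twice in duplicate.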

[8] = tested on: Mycobacterium tuberculosis; assay: Potentiation of kanamycin-induced antibacterial activity against Mycobacterium tuberculosis K204 assessed as kanamycin MIC incubated for 1 day followed by kanamycin addition for 6 days and by Alamar blue assay; type: functional; settings: K204, 168 h, time 7 day; how it was run: as §2
[9] = Metabolic stability in human liver microsomes at 2 to 4 uM incubated for 30 mins by LC-MS/MS analysis; type: ADME, Microsome; settings: dose 2-4 µM, read-out: Stability
[10] = Metabolic stability in mouse liver microsomes at 2 to 4 uM incubated for 30 mins by LC-MS/MS analysis; type: ADME, Microsome; settings: dose 2-4 µM, read-out: Stability
[11] = tested on: Mycolicibacterium smegmatis; assay: Synergistic antibacterial activity against Mycobacterium smegmatis mc2 155 assessed as fold reduction in MIC value at 8 ug/ml in presence of spectinomycin by checkerboard assay; type: functional; settings: dose 8 µg/ml
[12] = tested on: Mycolicibacterium smegmatis; assay: Synergistic antibacterial activity against Mycobacterium smegmatis mc2 155 assessed as fold reduction in MIC value at 8 ug/ml in presence of clarithromycin by checkerboard assay; type: functional; settings: dose 8 µg/ml

| Structure (SMILES) | IC50 [1] [µM] | MIC [2] [µM] | MIC [3] [µM] | MIC [4] [µM] | MIC [5] [µM] | MIC [6] [µM] | MIC [7] [µg/mL] | MIC [8] [µg/mL] | remaining at 0.5 h [9] [%] | remaining at 0.5 h [10] [%] | fold change (FC) [11] | fold change (FC) [12] |
| --- | --- | --- | --- | --- | --- | --- | --- | --- | --- | --- | --- | --- |
| CC(=O)CCCN1CCC(O)(c2ccc(Cl)cc2)CC1 | 40 | > 62.5 | > 62.5 | > 62.5 | > 62.5 | > 62.5 | – | – | – | – | – | – |
| O=C(CN1CCC(O)(c2ccc(Cl)cc2)CC1)c1ccc(F)cc1 | 100 | > 62.5 | > 62.5 | > 62.5 | > 62.5 | > 62.5 | – | – | – | – | – | – |
| O=C(CCCN1CCC(O)CC1)c1ccc(F)cc1 | 0.69 | > 62.5 | > 62.5 | > 62.5 | > 62.5 | > 62.5 | – | – | – | – | – | – |
| O=C(CCCN1CCC(O)(c2ccc(Br)cc2)CC1)c1ccc(Br)cc1 | > 200 | 31.3 (≈ 15.1 µg/mL) | > 62.5 | > 62.5 | > 62.5 | 7.8 (≈ 3.75 µg/mL) | ≤ 1.25 | > 10 | – | – | – | – |
| Cc1ccc(S(=O)(=O)N2CCC(O)(c3ccc(Cl)cc3)CC2)cc1 | > 200 | > 62.5 | > 62.5 | > 62.5 | > 62.5 | > 62.5 | – | – | – | – | – | – |
| N=C(N)NCCCC(=O)c1ccc(F)cc1 | 1.1 | > 62.5 | > 62.5 | > 62.5 | > 62.5 | 31.3 (≈ 6.99 µg/mL) | – | – | – | – | – | – |
| O=C(CCCN1CC=C(n2c(=O)[nH]c3ccccc32)CC1)c1ccc(F)cc1 [DROPERIDOL] | 12.2 | > 62.5 | > 62.5 | > 62.5 | > 62.5 | 31.3 (≈ 11.9 µg/mL) | – | – | – | – | – | – |
| O=C(CCCN1CCC(O)(c2ccc(Cl)cc2)CC1)c1ccccc1 | 5.3 | > 62.5 | > 62.5 | > 62.5 | 62.5 (≈ 22.4 µg/mL) | 62.5 (≈ 22.4 µg/mL) | ≤ 1.25 | > 10 | – | – | – | – |
| CC(C)c1ccc(C(=O)CCCN2CCC(O)(c3ccc(Cl)cc3)CC2)cc1 | > 200 | 15.6 (≈ 6.24 µg/mL) | 31.3 (≈ 12.5 µg/mL) | 7.8 (≈ 3.12 µg/mL) | > 62.5 | 7.8 (≈ 3.12 µg/mL) | – | – | – | – | – | – |
| O=C(CCCN1CCCCC1)c1ccc(F)cc1 [PRIMAPERONE] | 0.62 | > 62.5 | > 62.5 | > 62.5 | > 62.5 | > 62.5 | – | – | – | – | – | – |
| CCc1ccc(C(=O)CCCN2CCC(O)(c3ccc(Cl)cc3)CC2)cc1 | 40 | 15.6 (≈ 6.02 µg/mL) | 62.5 (≈ 24.1 µg/mL) | 15.6 (≈ 6.02 µg/mL) | 62.5 (≈ 24.1 µg/mL) | 15.6 (≈ 6.02 µg/mL) | – | – | – | – | – | – |
| O=C(CCCN1CCC(O)(c2ccc(Br)cc2)CC1)c1ccccc1 | 2.2 | > 62.5 | > 62.5 | > 62.5 | > 62.5 | 62.5 (≈ 25.1 µg/mL) | ≤ 1.25 | 10 | – | – | – | – |
| Fc1ccc(OCCCN2CCC(c3ccccc3)CC2)cc1 | 14 | > 62.5 | 62.5 (≈ 19.6 µg/mL) | 62.5 (≈ 19.6 µg/mL) | > 62.5 | 31.3 (≈ 9.81 µg/mL) | – | – | – | – | – | – |
| O=C(CCCN1CCC(c2ccc(Cl)cc2)CC1)c1ccc(F)cc1 | 1.1 | > 62.5 | > 62.5 | 31.3 (≈ 11.3 µg/mL) | > 62.5 | 62.5 (≈ 22.5 µg/mL) | – | – | – | – | – | – |
| O=C(CCCN1CC=C(c2ccc(Cl)cc2)CC1)c1ccc(F)cc1 | 0.56 | > 62.5 | > 62.5 | 15.6 (≈ 5.58 µg/mL) | 31.3 (≈ 11.2 µg/mL) | 7.8 (≈ 2.79 µg/mL) | – | – | 30 | 90 | – | – |
| O=C(CCCN1CCC(O)(c2ccccc2)CC1)c1ccc(F)cc1 | 0.85 | > 62.5 | > 62.5 | > 62.5 | > 62.5 | > 62.5 | – | – | – | – | – | – |
| O=C(CCCN1CCC(O)(c2ccc(F)cc2)CC1)c1ccc(Br)cc1 | 6.6 | > 62.5 | > 62.5 | 62.5 (≈ 26.3 µg/mL) | 62.5 (≈ 26.3 µg/mL) | 31.3 (≈ 13.2 µg/mL) | ≤ 1.25 | 10 | – | – | – | – |
| COc1ccc(C(=O)CCCN2CCC(O)(c3ccc(Br)cc3)CC2)cc1 | 5.6 | > 62.5 | > 62.5 | > 62.5 | 62.5 (≈ 27 µg/mL) | 31.3 (≈ 13.5 µg/mL) | ≤ 1.25 | > 10 | – | – | – | – |
| O=C(CCCN1CCC(O)(c2ccc(F)cc2)CC1)c1ccccc1 | 3.1 | > 62.5 | > 62.5 | > 62.5 | > 62.5 | > 62.5 | ≤ 1.25 | 10 | – | – | – | – |
| CC(C)(C)c1ccc(C(=O)CCCN2CCC(O)(c3ccc(F)cc3)CC2)cc1 | 200 | 62.5 (≈ 24.8 µg/mL) | > 62.5 | 31.3 (≈ 12.4 µg/mL) | 31.3 (≈ 12.4 µg/mL) | 15.6 (≈ 6.2 µg/mL) | – | – | 50 | 48 | 16 | 4 |
| CC1CC(C)CN(CCCC(=O)c2ccc(C(C)(C)C)cc2)C1 (stereo not given) | 200 | 62.5 (≈ 19.7 µg/mL) | 62.5 (≈ 19.7 µg/mL) | 62.5 (≈ 19.7 µg/mL) | 62.5 (≈ 19.7 µg/mL) | 31.3 (≈ 9.88 µg/mL) | – | – | – | – | – | – |
| Cc1ccc(C(=O)CCCN2CCC(O)(c3ccc(Cl)cc3)CC2)cc1 | 100 | 62.6 (≈ 23.3 µg/mL) | > 62.5 | > 62.5 | > 62.5 | 31.3 (≈ 11.6 µg/mL) | – | – | – | – | – | – |
| CC1CCCCN1CCCOc1ccc(F)cc1 (stereo not given) | > 200 | 15.6 (≈ 3.92 µg/mL) | > 62.5 | 7.8 (≈ 1.96 µg/mL) | 15.6 (≈ 3.92 µg/mL) | 7.8 (≈ 1.96 µg/mL) | – | – | – | – | – | – |
| CC1CC(C)CN(CCCOc2ccc(F)cc2)C1 (stereo not given) | 42 | 62.5 (≈ 16.6 µg/mL) | > 62.5 | > 62.5 | > 62.5 | 62.5 (≈ 16.6 µg/mL) | – | – | – | – | – | – |
| COc1ccc(C(=O)CCCN2CCC(O)(c3ccc(F)cc3)CC2)cc1 | 42 | > 62.5 | > 62.5 | > 62.5 | > 62.5 | > 62.5 | ≤ 1.25 | > 10 | – | – | – | – |
| NNC(=O)c1ccncc1 [ISONIAZID] | – | 3.9 (≈ 0.535 µg/mL) | > 62.5 | 3.9 (≈ 0.535 µg/mL) | 62.5 (≈ 8.57 µg/mL) | ≤ 1 | – | – | – | – | – | – |

From ChEMBL document CHEMBL5107950, “Structure-based design of haloperidol analogues as inhibitors of acetyltransferase Eis from Mycobacterium tuberculosis to overcome kanamycin resistance” (RSC Med Chem, 2021)
